Bioassay records (PubChem)
Most compounds without a hit are left out; they make up all but 9.3% or so of the library.
PostGolgi ctrl – growth of the yeast control strain, post-Golgi counter-screen; efflux-deficient yeast background strain, growth absorbance A615, 16 h; inhibition, % at 10 µM; 5% of 98,000 active; AID 738
hDAT+cocaine – human DAT dopamine uptake with cocaine, either direction; Q01959; LLC-PK1 hDAT cells, [14C]-dopamine uptake with cocaine IC80; actives deviate in either direction; B-score at 10 µM; 1.3% of 110,000 active; AID 449768;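 active = Z score or B-score, a plate-position-corrected score, falls beyond the plate's 99.7% confidence bounds, in either direction; inactive = both scores lie inside the 99.7% bounds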;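 note: scored against the spread of the other compound wells on the same plate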
Target sequence (Q01959 whole entry, looked up): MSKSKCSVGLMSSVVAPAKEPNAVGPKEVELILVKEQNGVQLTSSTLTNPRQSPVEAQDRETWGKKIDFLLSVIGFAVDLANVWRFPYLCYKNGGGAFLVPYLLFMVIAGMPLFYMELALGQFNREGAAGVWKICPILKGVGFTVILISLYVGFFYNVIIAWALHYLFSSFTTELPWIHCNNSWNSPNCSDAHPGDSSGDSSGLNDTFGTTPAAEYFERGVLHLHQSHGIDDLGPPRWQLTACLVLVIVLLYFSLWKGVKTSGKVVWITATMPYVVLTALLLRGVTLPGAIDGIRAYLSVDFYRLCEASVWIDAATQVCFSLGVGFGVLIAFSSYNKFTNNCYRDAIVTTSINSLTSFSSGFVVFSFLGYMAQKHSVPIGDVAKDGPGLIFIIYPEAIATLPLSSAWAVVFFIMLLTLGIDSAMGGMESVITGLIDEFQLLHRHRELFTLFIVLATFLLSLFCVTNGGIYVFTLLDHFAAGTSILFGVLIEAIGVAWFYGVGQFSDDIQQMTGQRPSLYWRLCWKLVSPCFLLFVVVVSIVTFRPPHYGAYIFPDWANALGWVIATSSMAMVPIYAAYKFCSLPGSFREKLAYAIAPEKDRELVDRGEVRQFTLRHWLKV
D1 allo mod – D1 dopamine receptor (human) allosteric modulation. P21728. HEK293 D1, CRE-luciferase, dopamine EC30 potentiation; actives deviate in either direction. B-score at 10 µM. 5.9% of 58,000 active;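 active = luminescence count or its row- and column-corrected plate score outside the 99.7% band of the plate's sample wells, on either side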
Ecoli tolC – growth inhibitors of E. coli BW25113 tolC mutant. OD615. growth inhibition, % at 10 µM (by protocol). 2.2% of 65,000 active;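 active = growth inhibition at or above a cutoff equal to the mean over every tested compound plus 3 SD, cut at about 60% in these data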;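 note: growth measured after 20 h incubation at 37 °C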
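Signal: optical density read at 615 nm; Assay system: E. coli ΔtolC::kan strain BW25113; Times: 20 h incubation with compound, 37 °C; Dosing: 10 µM final, single dose.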
E coli WT exp – growth inhibitors of E. coli BW25113 wild type. OD600 absorbance. growth inhibition, % at 100 µM. 0.15% of 98,000 active. AID 710;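 active = growth inhibition above about 50% at one test dose, limit read from the data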;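 note: growth measured after 20 h incubation at 37 °C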
PostGolgi yeast – growth inhibition of a yeast mutant, post-Golgi transport screen; post-Golgi transport phenotypic cell assay; inhibition, % at 10 µM; 0.9% of 98,000 active;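 note: yeast cells grown in 1536-well plates; yeast grown about 18 h at 30C before absorbance read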
* marks the source's active call; other numbers are inactive results; · = not tested or not shown. Cut-off read from the data, not from the text of the source, unless noted: active = inhibition above about 30%; inactive = the rest.

SMILES | PostGolgi ctrl | hDAT+cocaine | D1 allo mod | Ecoli tolC | E coli WT exp | PostGolgi yeast
CN(C)c1ccc(NC(=S)c2ccccn2)cc1 | · | · | -6.2* | 6.0 | · | ·
O=C(CN(Cc1ccccc1F)S(=O)(=O)c1ccc(Cl)cc1)NCCCO | 1.6 | 0.0674 | -0.562 | -2.5 | -3.0 | 1.3
CCOc1ccccc1NC(=O)CCN1CCN(S(=O)(=O)c2ccc(Br)cc2)CC1 | 8.6 | -0.0409 | -0.127 | 0.7 | 1.0 | -1.4
O=C(NC1CCCCCCC1)C1CCN(c2nc3ccccc3o2)CC1 | 65.9* | 0.158 | -1.5 | 6.1 | 2.0 | 4.7
c1ccc(-n2nnnc2NC2CCCCC2)cc1 | 0.0 | 0.071 | · | · | 3.0 | 0.9
CC1(c2nnc(-c3ccncc3)o2)CC(c2ccc(F)cc2)=NO1 (configuration not stated) | · | -2.33* | · | · | · | ·
CC(C)n1c(SCc2ccc(Cl)cc2)nc2c1c(=O)[nH]c(=O)n2C | 9.8 | -3.05* | 1.87 | -5.1 | -8.0 | -3.3
CCCCN(CCCNC(=O)C1CCN(S(=O)(=O)CC)CC1)c1ccccc1 | -6.0 | -0.18 | 0.227 | -5.8 | -2.0 | -5.4
Cn1nc(-c2ccccc2)c(C(=O)Nc2ccc(Cl)cc2)c1Cl | 38.5* | 0.75 | · | · | -3.0 | 10.2
O=C(c1ccc2nc(N3CCOCC3)sc2c1)N1CCC(Cc2ccccc2)CC1 | 3.5 | 0.604 | · | · | -1.0 | 21.6
Cc1ccc(S(=O)(=O)N2CCC(=O)N(C(COCc3ccc(Cl)cc3)Cc3ccccc3)CC2)cc1 (configuration not stated) | · | 1.26 | · | · | · | ·
Cc1ccc(S(=O)(=O)NC2=NCN(Cc3cccnc3)CN2)cc1 | 14.7 | -1.22 | -0.394 | -9.0 | 2.0 | -10.5
Cn1c(NC(=O)c2cccs2)c(-c2cccs2)c(=O)c2ccccc21 | 32.4* | -1.12 | 0.0749 | -19.2 | -10.0 | 4.3
CC(C)NC(=O)C(OC(=O)c1ccccc1)C(OC(=O)c1ccccc1)C(=O)O (configuration not stated) | 5.0 | -0.0163 | · | · | -1.0 | -1.1
CCc1nnc(NC(=O)c2ccc(S(=O)(=O)N(CCOC)CCOC)cc2)s1 | -2.8 | 1.78 | -0.323 | -5.6 | 4.0 | -3.1
COc1cccc(-c2nnc(NC(=O)c3ccccc3Br)o2)c1 | · | 1.74 | -0.856 | 72.2* | · | ·
Cc1cccc2sc(NC(=O)CN(C)S(=O)(=O)c3ccc(Br)s3)nc12 | 69.5* | 0.284 | · | 92.3* | -10.0 | 3.6
O=C(N1CCN(Cc2ccccc2)CC1)C12CC3CC(CC(C3)C1)C2 | 4.8 | 2.09 | -0.13 | 32.6 | 17.0 | -1.9
COc1ccc(OC)c(-c2cc(C(=O)Nc3c(C)nn(Cc4ccccc4)c3C)no2)c1 | 37.7* | -1.4 | 1.96 | -11.1 | -2.0 | 9.4
O=C(Nc1cccnc1)Nc1ccc(F)c(Cl)c1 | 12.7 | -4.3* | · | 48.8 | 61.0* | 1.6
CCC(C)(C)NC(=O)C(c1ccc(C)cc1)N(Cc1ccco1)C(=O)Cn1nnc2ccccc21 (configuration not stated) | · | -0.597 | · | · | · | ·
COc1ccccc1Cn1c(CCCO)nc2ccccc21 | 0.1 | -0.367 | 0.543 | 0.2 | 1.0 | 7.7
COc1ccc2nc(NC(=O)C3CCCN3S(=O)(=O)c3ccc(C)cc3)sc2c1 (configuration not stated) | 9.5 | -0.0666 | -1.52 | 18.1 | -16.0 | -0.5
COc1cc(NC(=O)NCCN2CCN(c3ccc(Cl)cc3)CC2)ccc1C | -0.1 | 1.84 | -0.242 | -10.6 | 3.0 | 15.1
CCCC/C(C)=N/NC(=O)C(=O)NCCc1ccccc1 | 18.3 | -0.0191 | · | · | -8.0 | 5.1
SMILES | PostGolgi ctrl | hDAT+cocaine | D1 allo mod | Ecoli tolC | E coli WT exp | PostGolgi yeast
Cc1cc2cc(CN(C(=O)C3CC3)C3CCCC3)c3nnnn3c2cc1C | 14.2 | 2.89* | 2.33 | 20.7 | -5.0 | -7.0
COc1ccc(NC2SC(=O)N(CC(=O)O)C2=O)cc1 (configuration not stated) | 36.8* | 1.01 | -0.82 | -17.5 | -4.0 | 8.8
CCn1c(=O)n(CC)c2cc(S(=O)(=O)Nc3cc(C)cc(C)c3C#N)ccc21 | 2.1 | 0.339 | · | · | -3.0 | 6.8
Cc1ccc(-n2c(-c3ccc(Br)cc3)c[n+]3c2CCc2ccc4cccnc4c2-3)cc1 | 49.6* | -0.574 | · | · | 78.0* | 10.9
O=C1[C@H]2[C@@H](C(=O)N1c1cc(Cl)cc(Cl)c1)[C@]1(C(=O)Nc3ccccc31)N1CCC[C@@H]21 | 24.9 | 3.75* | 0.279 | 79.8* | 11.0 | -2.2
Cc1nn2cc(-c3ccccc3)nc2s1 | 4.8 | 1.34 | -3.88* | -3.1 | 2.0 | 3.3
COc1ccc(C(=O)O/N=C(\N)Cc2ccc(Cl)cc2)cc1OC | 25.0 | 2.92 | · | · | 29.0 | 7.7
COc1ccc(C/C(=N\O)c2ccc(OC)cc2)cc1 | 0.6 | 0.487 | · | · | 10.0 | 9.5
O=S(=O)(Nc1ccc2c(c1)oc1ccccc12)N1CCCC1 | 47.0* | -0.432 | -0.516 | 4.0 | -6.0 | -13.4
O=C(c1cc2ccccc2o1)N1CCN=C1SCc1cccc(F)c1 | -1.0 | -0.239 | -0.954 | -7.1 | -3.0 | 1.8
COc1ccc2cc(CCNC(=O)c3ccc4c(c3)OCO4)c(=O)[nH]c2c1 | 30.3* | 1.27 | · | 11.3 | -1.0 | -3.6
C=CCNC(=O)c1onc(CSc2ccc(F)cc2)c1C(=O)NCCOC | 45.5* | 0.474 | · | · | 0.0 | -0.5
O=C(CCN1CCC(c2ccccc2)C1)c1cccs1 (configuration not stated) | 38.8* | -0.0222 | -4.73* | -17.1 | -3.0 | 3.3
O=C(Nc1nnc(-c2cccs2)o1)c1cccc(Oc2ccccc2)c1 | 21.9 | 0.083 | -0.523 | 97.0* | 29.0 | 34.1*
CCC1ON(c2ccccc2)C2c3nc4ccccc4n3CC12 (configuration not stated) | · | 0.346 | · | · | · | ·
Cn1c(SCC2CCCCC2)nnc1-c1ccncc1 | 0.7 | -7.89* | 0.352 | -1.3 | 8.0 | 1.9
CN1CCN(c2ccccc2NC(=O)c2ccc(-c3ccccc3)cc2)CC1 | 13.4 | 4.9* | -3.03 | 20.1 | 7.0 | 15.3
O=C1CC(SC(=Nc2ccccc2)Nc2ccccc2)C(=O)N1c1cccc(Cl)c1 (configuration not stated) | 32.6* | -1.13 | · | · | -9.0 | 4.6
COc1ccc(C2C(C(=O)Nc3ccc4c(c3)OCCO4)c3ccccc3C(=O)N2C)cc1 (configuration not stated) | 31.2* | -0.711 | · | · | 1.0 | 2.5
CCn1c(Cn2nnc(-c3ccccc3)n2)nnc1SCc1ccc(Cl)c(Cl)c1 | 45.6* | 0.832 | · | 73.3* | -30.0 | 2.1
Cc1onc(-c2c(Cl)cccc2Cl)c1C(=O)NCc1ccco1 | 3.0 | -0.587 | -1.12 | -1.3 | 0.0 | -7.1
COc1cc(CNCCc2ccccc2)ccc1OCc1ccc(Cl)nc1 | 39.0* | · | · | · | 1.0 | 18.0
Cc1ccc(-n2c(C)nc3c(cnn3-c3ccc(C)c(C)c3)c2=O)cc1C | 47.1* | 0.94 | · | · | -3.0 | 5.6
CC(C)(C)n1ncc2c(=O)n(CC(=O)NCc3ccccc3)cnc21 | -1.1 | -0.971 | -5.42* | -4.0 | -1.0 | -1.3
Cc1ccccc1NC(=O)c1ccc(CN2CCC(Cc3ccccc3)CC2)cc1 | 1.7 | -3.73* | · | · | 10.0 | 13.1
